Screening data (PubChem BioAssay)
Sampled rows, rich in hits. Any-hit rate of the full collection: about 2.1%.
Arbovirus inh: blocks arbovirus infection | arbovirus infection cell-based antiviral screen | inhibition, % at 10 µM | actives 0.37% (n = 200,000); in the data active = inhibition above about 30%
RBBP9 inh: inhibitors of human serine hydrolase RBBP9; O75884; recombinant RBBP9, FP-Rh probe fluorescence polarization; inhibition, % at 7.94 µM; actives 0.2% (n = 220,000);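 active = inhibition above the campaign mean of all tested compounds plus 3 SD, cut at about 14% in these data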
Target sequence (O75884 whole entry, looked up): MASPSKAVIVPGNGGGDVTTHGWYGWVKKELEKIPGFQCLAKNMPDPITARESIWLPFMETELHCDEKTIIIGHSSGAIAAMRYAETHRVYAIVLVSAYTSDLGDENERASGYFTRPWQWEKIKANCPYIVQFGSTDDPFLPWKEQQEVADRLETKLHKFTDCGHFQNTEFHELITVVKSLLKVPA
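System: RBBP9 protein / Buffer or medium: Tris/NaCl buffer pH 8.0 with 0.1% Pluronic / Probe or stimulus: Serine-hydrolase probe FP-Rh, 375 nM pre-mixing / Dosing: 7.94 µM single dose, 0.794% DMSO / Times: enzyme-compound preincubation 30 min, then probe labeling 45 min, 25 °C / Technique: fluorescence polarization (mP), excitation 525 nm, emission 598 nm / Replication: singlicate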
PKD1 kinase inh: PKD1 (human) kinase inhibition. Q15139. PKD1 kinase fluorescence polarization assay. inhibition, % (concentration not given with the values). actives 0.056% (n = 200,000). AID 797; in the data active = inhibition above about 50%
Autophagy mod: autophagy modulation, high-content screen. MEF GFP-LC3 puncta imaging; test concentration mostly 10 µM. calls only at 10 µM (by protocol). actives 0.98% (n = 190,000). AID 463193;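 active = percentage of spot-positive cells more than 3 SD above its plate mean, without a fluorescence outlier flag or 80% toxicity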
INS promoter inh: TRM-6 insulin promoter activity inhibition | actives 0.9% (n = 130,000) | TRM-6 cells, insulin promoter-eGFP reporter, imaging; reporter expression induced with tamoxifen | AID 1273 | inhibition, % at 2 µM;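 active = inhibition above the mean plus 3 SD, with well images judged a real hit on visual review, cut at about 60% in these data, passing the limit was not always enough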
Ins promoter up: MIN6 insulin promoter up-regulation; MIN6 insulin promoter-GFP reporter, high-content imaging; hits give high values; z-score at 5 µM; actives 0.3% (n = 190,000); AID 1625;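 active = z-score above 3 at 5 µM with at least 500 cells counted in the well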
RBBP9 inh conf: confirmation of human RBBP9 inhibitors; shares compounds with RBBP9 inh; recombinant RBBP9, FP-Rh probe fluorescence polarization; inhibition, % at 7.94 µM; actives 36% (n = 410); AID 1537;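 active = inhibition above the hit cutoff derived for the primary screen, cut at about 15% in these data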
A number is an active result; i = inactive; nt = not tested or not shown.

SMILES | Arbovirus inh | RBBP9 inh | PKD1 kinase inh | Autophagy mod | INS promoter inh | Ins promoter up | RBBP9 inh conf
CC(C)OCCCNC(=O)CCN1C(=O)COc2ccccc21 | i | i | i | i | i | i | nt
C=CCN=c1scc(-c2ccco2)n1/N=C/c1ccc(O)c(O)c1O | nt | 47.9 | nt | nt | nt | i | 83.5
O=C1C=CC(=O)N1CCNc1ncc(C(F)(F)F)cc1Cl | i | 32.6 | i | i | i | nt | 30.8
N#CCc1cnc2ccccc2n1 | nt | 16.4 | nt | nt | nt | i | i
CCOC(=O)c1c(C)oc2c(CC(=O)c3ccccc3)c(Cl)c(O)c(O)c12 | i | 15.6 | i | i | i | i | i
CCC(C)c1ccc(NC(=S)Nc2ccc(OC)c(OC)c2)cc1 (stereo not given) | i | i | i | i | nt | i | nt
O=C(NCCCn1ccnc1)c1ccc2c(c1)OCCO2 | i | i | i | i | nt | i | nt
CCOc1ccc(-c2cc(N3C(=O)Nc4ccccc4N3O)on2)cc1 | i | 16.2 | i | i | i | i | i
Nn1cnnc1SCC(=O)Nc1ccc2c(c1)OCCO2 | i | i | i | i | i | i | nt
CCOC(=O)C1CCN(CC(=O)Nc2c(C(=O)OC)[nH]c3cccc(Cl)c23)CC1 | i | i | i | i | i | i | nt
Cc1c(Br)c(O)c(Br)c2sc(=O)oc12 | nt | 24.6 | nt | nt | nt | i | 38.0
CN=c1scc(-c2cccs2)n1/N=C/c1ccc(O)c(O)c1O | i | 32.4 | i | i | nt | i | 83.1
Cc1ccc(-c2cn3cccnc3n2)cc1 | i | i | i | i | i | nt | nt
CC(=O)Nc1ccc(OCC[n+]2cccc(C(N)=O)c2)cc1 | i | 14.4 | i | i | nt | i | i
Cc1cc(C)c(S(=O)(=O)/N=C2/C=C(SCC(=O)O)C(=O)c3ccccc32)cc1C | i | i | i | i | nt | i | nt
COc1ccc(/C=C/C(=O)NC(=S)NNC(=O)Cc2cccs2)cc1OC | i | 14.9 | i | i | i | i | i
CCOC(=O)c1c(C)[nH]c(C(=O)OCC(=O)Nc2cc(Cl)ccc2OC)c1C | i | i | i | i | i | i | nt
Brc1ccccc1-c1nc(-c2ccccc2)no1 | i | i | i | i | i | i | nt
COc1ccccc1NC(=S)N1CCC(c2nc3cc(C)c(C)cc3[nH]2)CC1 | i | i | i | i | i | i | nt
Oc1ccc(-c2csc(Nc3ncccn3)n2)cc1O | i | 19.5 | i | i | nt | i | 40.1
COc1ccc(NC(=O)Nc2cccc(C(=O)N3CCOCC3)c2)cc1OC | i | i | i | i | i | i | nt
C=CCN(CC=C)Cc1c(O)ccc2c1oc(=O)c1ccccc12 | nt | 24.8 | i | i | nt | nt | i
Oc1ccc(/C=N/NC(=S)Nc2cccnc2)c(O)c1O | nt | 41.8 | nt | nt | nt | i | 52.5
O=C(/C=C(\c1ccccc1)n1cncn1)c1ccccc1 | i | i | i | i | i | i | nt
CCOC(=O)C(=O)N(CC)C1CCS(=O)(=O)C1 (stereo not given) | nt | i | nt | nt | nt | i | nt
SMILES | Arbovirus inh | RBBP9 inh | PKD1 kinase inh | Autophagy mod | INS promoter inh | Ins promoter up | RBBP9 inh conf
CCOC(=O)c1c(C)[nH]c(N=Nc2ccccc2)c1C | i | 14.9 | i | i | i | i | i
CCN(CC)c1cccc(OC2=NS(=O)(=O)c3ccccc32)c1 | i | 18.8 | i | i | nt | i | 16.0
Cc1c(C(=O)N2CCC(C)CC2)sc2ncnc(N(C)c3ccccc3)c12 | i | i | i | i | i | i | nt
O=C(N/N=C/c1ccc(O)c(O)c1O)/C(=C/c1ccc([N+](=O)[O-])cc1)NC(=O)c1ccccc1 | i | 17.9 | i | i | i | i | 38.4
O=C(NCCCN1CCOCC1)c1cc(-c2ccccc2)on1 | i | i | i | i | i | i | nt
Oc1ccc(/C=N/Nc2cc(N3CCCC3)nc(N3CCCC3)n2)cc1 | i | i | i | i | nt | i | nt
Cc1noc(N)c1C1(O)C(=O)N(C(C)C)c2ccccc21 (stereo not given) | i | 15.9 | i | i | i | i | i
CCc1ccc(OCC(=O)O/N=C(\N)c2cccnc2)cc1 | nt | 15.0 | nt | nt | nt | i | i
Cc1c(C(=O)O)sc(S(=O)(=O)N2CCNCC2)c1C(=O)O | nt | 19.5 | nt | nt | nt | i | i
O=C(CN(c1ccc(F)cc1)S(=O)(=O)c1ccc2c(c1)OCCO2)NCC1CCCO1 (stereo not given) | i | i | i | i | i | i | nt
CCCc1c(C)c2ccccc2[nH]c1=O | i | i | i | i | i | i | nt
CC(=O)C(=Nc1ccc(Cl)cc1Cl)NNc1cccc(Cl)c1 | i | 32.2 | i | i | i | nt | i
CC/C(=C\C(=O)c1ccncc1)Nc1ccc(O)cc1 | i | 47.0 | i | i | i | i | i
COc1cc([N+](=O)[O-])cc(/C=N/NC(=O)c2cncc(Br)c2)c1O | nt | i | nt | nt | nt | i | nt
S=c1[nH]nc(-c2ccc(Cl)cc2Cl)n1-c1ccc2c(c1)OCCO2 | nt | i | nt | nt | nt | i | nt
CN(Cc1nc(-c2ccc3c(c2)OCO3)no1)CC1(N2CCOCC2)CCCCC1 | i | i | i | i | nt | i | nt
Cc1cccc(OCCCC(=O)Nc2ccc(N(C)C)cc2)c1 | i | 18.1 | i | i | i | i | 26.3
CCCCCCCCCCCCCCCC[n+]1ccc(C(N)=O)cc1 | i | i | i | i | nt | i | nt
COC(=O)Nc1ccc(S(=O)(=O)N2CCCc3cccc(O)c32)cc1 | i | i | i | i | nt | i | nt
O=C(O)c1ccc(N/N=C/c2cn(Cc3ccccc3F)c3ccccc23)cc1 | nt | 17.0 | nt | nt | nt | i | i
CCc1cc(/C(Cc2csc(C)n2)=N/O)c(O)cc1O | i | 30.8 | i | i | i | i | 22.4
COc1ccc(CN2CC(C(=O)NCCc3ccccc3)CC2=O)cc1 (stereo not given) | i | i | i | i | i | i | nt
Cc1cc(C)c2nc(/N=C(\N)NC(=O)c3ccccc3)nc(C)c2c1 | nt | i | nt | nt | nt | i | nt
Cc1cccc(C(=O)NCC2CCCO2)c1 (stereo not given) | i | i | i | i | i | i | nt
CCCC1CCC(C(=O)n2nc(N)c3cc4ccc(OC)cc4nc32)CC1 (stereo not given) | i | i | i | i | i | i | nt
SMILES | Arbovirus inh | RBBP9 inh | PKD1 kinase inh | Autophagy mod | INS promoter inh | Ins promoter up | RBBP9 inh conf
O=C1c2cc([N+](=O)[O-])cc3cc([N+](=O)[O-])cc(c23)C(=O)N1c1ccccn1 | i | 15.2 | i | i | i | i | i
O=c1n(Cc2ccccc2)c2cc(Cl)cnc2n1Cc1ccccc1 | i | i | i | i | nt | i | nt
Cc1cc(C)c(S(=O)(=O)Nc2cc(SCC(=O)O)c(O)c3ccccc23)cc1C | i | 16.0 | i | i | i | i | 49.2
COc1ccc(OC)c(-c2c3cc(O)c(=O)cc-3oc3cc(O)c(O)cc23)c1 | i | i | i | i | i | i | nt
O=C(OCC(=O)N1CCN(C(=O)c2ccco2)CC1)c1ccccc1OCc1ccc(Cl)cc1 | i | 20.3 | i | i | i | i | i
CCOC(=O)c1oc2c(c1C)C(=O)CCC2 | i | i | i | i | i | i | nt
Cc1ccc(-c2nn3c(C)nnc3c3ccccc23)cc1S(=O)(=O)NCCO | i | i | i | i | nt | i | nt
CCN(C(=O)C1CCCCC1)c1nnc(-c2cccnc2)s1 | i | 14.3 | i | i | i | nt | i
Nc1nc(-c2cccnc2)nn1C(=O)CCc1ccccc1 | nt | 14.3 | i | i | i | nt | i
